The values that follow come from ChEMBL document CHEMBL1127302 (J Med Chem, 1994).

SMILES strings stand for the structures.

The target in assay [1] is Neuronal acetylcholine receptor (Rattus norvegicus) (UniProt P04757+P09483+P12389+P12390+P12392+P43144+Q9JLB5+P12391+P43143+P20420+Q05941). In words: In vitro neuronal nAChRs evoked [3H]dopamine release was determined in rat striatal slices at concentration of 10e-6 M. Type of assay: functional.
Assay [2] concerns the target Neuronal acetylcholine receptor. In words: In vitro binding affinity to neuronal nAChRs was determined by measuring the displacement of [3H]cytisine in rat brain. Type of assay: tissue-based. The method, boiled down: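 Whole rat brain membrane preparation; displacement of [3H]cytisine from neuronal nAChRs. Binding normalised to equilibrium dissociation constants (Ki). Values are means ± SEM.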

The compound `CN1CCC[C@@H]1c1cccnc1` yielded a Dopamine release in assay [1] of 114%.

For orientation: Ki means the equilibrium dissociation constant of an inhibitor or competing ligand from its target. The low end stands for tighter binding, the high end for weaker binding. Compound `CCCc1cc([C@H]2CCCN2)on1` registered a Ki in assay [2] of more than 10000 nM.

In assay [1], `CCc1cc([C@H]2CCCN2C)on1` came in with a Dopamine release of 78%. This compound also displayed a Ki in assay [2] of 7.6 nM.

In assay [1], `Cc1cc([C@@H]2CCCN2)on1` showed a Dopamine release of 111%. Further, the Ki in assay [2] worked out at 7.4 nM.

`Cc1cc([C@H]2CCCN2C)no1`: the Ki in assay [2] was 1330 nM. That is a single-digit micromolar value.

In turn, `c1cncc([C@H]2CCCN2)c1` displayed a Dopamine release in assay [1] of 93%.

As for `CN1CCC[C@@H]1c1cc(Cc2ccccc2)no1`, the Dopamine release in assay [1] stood at 30%. This compound returned a Ki in assay [2] of 7.4 nM.

For `CN1CCC[C@@H]1c1cc(-c2ccccc2)no1`, in assay [2], the Ki was 788 nM.

The compound `COCc1cc([C@H]2CCCN2C)on1` came in with a Dopamine release in assay [1] of 51%. Also, the affinity in assay [2] corresponds to a Ki of 21.9 nM.

In assay [1], `CCc1cc([C@@H]2CCCN2)on1` came in with a Dopamine release of 79%. Also, affinity in assay [2] was put at a Ki of 11.7 nM.

With `c1cncc([C@@H]2CCCN2)c1`, the Dopamine release in assay [1] was determined as 155%.

`CCCCc1cc([C@H]2CCCN2)on1` displayed a Ki in assay [2] of 5000 nM.

In assay [1], `CCCc1cc([C@H]2CCCN2C)on1` yielded a Dopamine release of 45%. The compound also had a Ki in assay [2] of 14 nM.

Regarding `CN1CCC[C@@H]1c1cc(C(F)(F)F)no1`, in assay [1], the Dopamine release turned out to be 92%. The compound further yielded a Ki in assay [2] of 6.1 nM.

In turn, `Cc1cc([C@@H]2CCCN2C)on1` came in with a Dopamine release in assay [1] of 85%.

Turning to `CCN1CCC[C@@H]1c1cc(C)no1`, the Dopamine release in assay [1] was 64%. The Ki in assay [2] stood at 34.3 nM.

In assay [1], `Cc1cc([C@H]2CCCN2C)on1` returned a Dopamine release of 95%.

Compound `CCc1cc([C@@H]2CCCN2C)on1` displayed a Dopamine release in assay [1] of 46%.

In assay [1], `Cc1cc([C@H]2CCCN2)sn1` registered a Dopamine release of 61%. The compound further came in with a Ki in assay [2] of 51 nM.

In the case of `CCOC(=O)c1cc([C@H]2CCCN2C)on1`, the affinity in assay [2] corresponds to a Ki of 890 nM.

With `CN1CCC[C@@H]1c1cc(CO)no1`, in assay [1], the Dopamine release worked out at 41%. Further, the Ki in assay [2] was determined as 126 nM.

Consider `CN1CCC[C@H]1c1cccnc1`, for which the Dopamine release in assay [1] stood at 126%.

`Cc1cc([C@@H]2CCCN2)sn1` had a Dopamine release in assay [1] of 56%. Affinity in assay [2] was put at a Ki of 228 nM.

Turning to `CCc1cc([C@H]2CCCN2)on1`, the Dopamine release in assay [1] came to 30%. In assay [2], this compound came in with a Ki of 552 nM.

The compound `Cc1cc([C@@H]2CCCN2C)sn1` yielded a Dopamine release in assay [1] of 22%.

Compound `CCCCc1cc([C@H]2CCCN2C)on1` registered a Dopamine release in assay [1] of 38%. This compound had an inhibitory constant (Ki) in assay [2] of 24.2 nM.

Regarding `Cc1cc([C@H]2CCCN2)on1`, the Dopamine release in assay [1] came out at 43%. The compound also had a Ki in assay [2] of 333 nM.

In assay [2], `c1ccc(-c2cc([C@H]3CCCN3)on2)cc1` displayed a Ki of more than 10000 nM.

Consider `Cc1cc([C@H]2CCCN2C)sn1`, for which the Dopamine release in assay [1] is 41%.
